Experimental findings from ChEMBL document CHEMBL4428043, “Fragment-Based Discovery of Dual JC Virus and BK Virus Helicase Inhibitors” (J Med Chem, 2016) are described below.

SMILES strings stand for the structures. Where only a bound is given, the exact number is not on record here.

For orientation: IC50 means the point on the concentration scale where inhibition reaches its midpoint. What is called EC50 is the concentration giving half of the maximal effect. A word on the CC50: it is the concentration at which the toxic effect on the cells reaches its halfway point.

The target of one series is T1, Large T antigen (JC polyomavirus, UniProt P03072).
T1 sequence (P03072 whole entry): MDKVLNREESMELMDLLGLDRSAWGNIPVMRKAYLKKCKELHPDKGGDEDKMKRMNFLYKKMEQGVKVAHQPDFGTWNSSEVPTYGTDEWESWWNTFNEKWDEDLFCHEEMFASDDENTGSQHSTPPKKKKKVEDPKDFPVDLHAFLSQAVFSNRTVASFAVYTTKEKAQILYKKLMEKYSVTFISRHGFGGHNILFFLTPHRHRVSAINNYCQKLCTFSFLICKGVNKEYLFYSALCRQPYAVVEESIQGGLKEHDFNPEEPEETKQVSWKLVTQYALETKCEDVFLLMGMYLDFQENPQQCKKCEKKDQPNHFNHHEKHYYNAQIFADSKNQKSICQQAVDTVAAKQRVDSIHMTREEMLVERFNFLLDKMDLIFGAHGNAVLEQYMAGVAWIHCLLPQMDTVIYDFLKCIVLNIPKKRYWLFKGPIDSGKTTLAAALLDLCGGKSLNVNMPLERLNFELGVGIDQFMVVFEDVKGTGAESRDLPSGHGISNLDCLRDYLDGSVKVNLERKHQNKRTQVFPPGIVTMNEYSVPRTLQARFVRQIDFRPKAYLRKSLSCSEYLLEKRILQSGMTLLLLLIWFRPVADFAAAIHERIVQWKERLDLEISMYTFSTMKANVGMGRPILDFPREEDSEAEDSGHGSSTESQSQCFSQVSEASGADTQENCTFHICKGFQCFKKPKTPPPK
In words: Inhibition of helicase activity of JC polyomavirus LTAg (E264 to D628 residues) expressed in Escherichia coli using Cy5/BHQ3 dsDNA pre-incubated for 20 mins and measured after 120 to 180 mins by fluorescence based assay.

A short description of series [1]: Inhibition of helicase activity of BK polyomavirus LTAg (E265 to D629 residues) expressed in Escherichia coli using Cy5/BHQ3 dsDNA pre-incubated for 20 mins and measured after 120 to 180 mins by fluorescence based assay. Also on record: species or system Betapolyomavirus hominis.
A further series deals with JC polyomavirus. In words: Antiviral activity against JC polyomavirus infected in […] G144 […] cells assessed as reduction in late viral protein and viral capsid protein VP1 incubated for 72 hrs by branched DNA assay. In kind it is functional, organism-based. In short, it runs like this: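 G144 […] cells plated on poly-ornithine (0.005%)/laminin (10 µg/ml)-coated flasks, infected with MAD4 JCV at MOI = 1 TCID₅₀ for 24 hr, then replated at 5,000 cells/well in differentiation medium. Compounds added in DMSO (0.5% final) for 72 hr. Lysates denatured with NaOH at 52°C for 30 min; VP1 DNA measured by bDNA capture probes. EC50 from four-parameter curve fit.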

Series [2] in a line: Cytotoxicity against […] G144 […] cells. In kind it is cell-based.

Regarding `Nc1ccccc1-c1nn2cnnc2s1`, the IC50 (against Large T antigen; in series [1]) was over 80 µM throughout.

Take `N#CCCCOc1ccccc1-c1nn2cnnc2s1`: the concentration for half-maximal inhibition (IC50) worked out at 25 µM at Large T antigen and 42 µM in series [1].

For `c1cc2c(c(-c3nc4ccncc4s3)c1)OCC2`, the IC50 amounted to 8.7 µM at Large T antigen and 15 µM in series [1]. The half-maximal effective concentration (EC50) with JC polyomavirus is 0.26 µM. Further, the CC50 in series [2] was over 50 µM.

Regarding `COCCOc1ccccc1-c1nn2cnnc2s1`, the IC50 came to 28.5 µM on Large T antigen and 63 µM in series [1].

On to `COc1ccccc1-c1nc2ccnc(N)c2s1`, for which the IC50 (against Large T antigen; in series [1]) was over 80 µM each time.

With `CCOc1ccccc1-c1nc2cnccc2s1`, the 50% inhibitory concentration (IC50) (against Large T antigen; in series [1]) was over 80 µM each time.

Turning to `c1ccc(Oc2ncccc2-c2nn3cnnc3s2)cc1`, the IC50 at Large T antigen is 8.8 µM; in series [1], 11 µM. Moreover, the EC50 in the series on JC polyomavirus is 76 µM. This molecule returned a CC50 in series [2] of over 50 µM.

As to `c1cc2c(c(-c3nn4cnnc4s3)c1)OCCC2`, the concentration for half-maximal inhibition (IC50) was 15.5 µM against Large T antigen and 24 µM in series [1].

In the case of `COc1cccc(-c2nn3cnnc3s2)c1OC`, the IC50 against Large T antigen is 62 µM; in series [1], over 80 µM.

As to `c1ccc(Oc2ncccc2-c2nc3ccncc3s2)cc1`, the half-inhibitory concentration (IC50) against Large T antigen was determined as 1.4 µM; in series [1], 1.3 µM. In the series on JC polyomavirus, the concentration giving a half-maximal response (EC50) was found to be 3.8 µM. This molecule gave a cytotoxic concentration (CC50) in series [2] of over 50 µM.

Molecule `CCOc1ccccc1-c1nn2cnnc2s1` showed an IC50 at Large T antigen of 18 µM. For the same molecule, in the series on JC polyomavirus, the EC50 worked out at 44 µM. The same molecule displayed a cytotoxic concentration (CC50) in series [2] of over 65 µM.

`Cc1ccccc1-c1nn2cnnc2s1`: the IC50 (against Large T antigen; in series [1]) was over 80 µM in each case.

Regarding `CCOc1ccccc1-c1nc2ccncc2s1`, the IC50 against Large T antigen came out at 9.1 µM; in series [1], 8 µM. Moreover, the EC50 with JC polyomavirus was found to be 7.4 µM. In series [2], this molecule showed a cytotoxic concentration (CC50) of over 50 µM.

Turning to `c1ccc(-c2nn3cnnc3s2)c(OCCN2CCOCC2)c1`, the half-inhibitory concentration (IC50) on Large T antigen turned out to be 52 µM; in series [1], 73 µM.

With `COc1ccccc1-c1nn2cnnc2s1`, the IC50 against Large T antigen came out at 19.4 µM; in series [1] it was 29 µM. In addition, the EC50 with JC polyomavirus is over 60 µM. The molecule further had a CC50 in series [2] of over 80 µM.

As for `c1ccc(-c2nn3cnnc3s2)c(OCCC2CCOCC2)c1`, the 50% inhibitory concentration (IC50) is 5.8 µM against Large T antigen and 8.4 µM in series [1]. In addition, the EC50 in the series on JC polyomavirus amounted to 15 µM. Also, the CC50 in series [2] was over 50 µM.

For `CC(=O)Nc1ccc(Oc2ccccc2-c2nc3ccncc3s2)cc1`, the IC50 against Large T antigen stood at 0.9 µM; in series [1], 1.6 µM. Moreover, in the series on JC polyomavirus, the EC50 was 48 µM. This molecule also showed a CC50 in series [2] of over 50 µM.

Turning to `COc1ccccc1Cc1nn2cnnc2s1`, the IC50 (against Large T antigen; in series [1]) was over 80 µM each time.

As for `c1ccc(Oc2ncncc2-c2nn3cnnc3s2)cc1`, the IC50 (against Large T antigen; in series [1]) was over 80 µM throughout.

Take `CN(C)c1ccccc1-c1nn2cnnc2s1`: the concentration for half-maximal inhibition (IC50) (at Large T antigen; in series [1]) was over 80 µM throughout.

In the case of `COc1ccc(-c2nn3cnnc3s2)c(OC)c1`, the figures for the half-inhibitory concentration (IC50) (against Large T antigen; in series [1]) were 18 µM and 24 µM, respectively.

As to `c1cc2c(c(-c3nn4cnnc4s3)c1)OCC2`, the IC50 at Large T antigen came out at 13.5 µM; in series [1] it was 21 µM. Also, the half-maximal effective concentration (EC50) in the series on JC polyomavirus was over 16 µM. This molecule gave a 50% cytotoxic concentration (CC50) in series [2] of over 50 µM.

Take `COc1ccccc1-c1nc2cc(N)ncc2s1`: the results for the IC50 (on Large T antigen; in series [1]) were 4.3 µM and 8.7 µM, respectively.

On to `Oc1ccccc1-c1nc2ccncc2s1`, for which the IC50 against Large T antigen is 37 µM; in series [1] it was 53 µM.

In the case of `c1ccc(-c2nn3cnnc3s2)c(OCC2CCOCC2)c1`, the half-inhibitory concentration (IC50) against Large T antigen turned out to be 6.3 µM; in series [1], 17 µM.

Turning to `CNc1cc2nc(-c3ccccc3OC)sc2cn1`, the IC50 (on Large T antigen; in series [1]) was over 80 µM throughout.

Consider `COc1cccc(OC)c1-c1nn2cnnc2s1`, for which the half-inhibitory concentration (IC50) (on Large T antigen; in series [1]) was over 80 µM each time.

In the case of `c1ccc(-c2nc3ccncc3s2)c(OCCC2CCOCC2)c1`, the IC50 at Large T antigen is 9.6 µM; in series [1] it was 11 µM. In the series on JC polyomavirus, the EC50 worked out at 7.7 µM. The CC50 in series [2] was over 50 µM.

Turning to `c1ccc(C2CC2)c(-c2nn3cnnc3s2)c1`, the half-inhibitory concentration (IC50) (at Large T antigen; in series [1]) was over 80 µM each time.

On to `c1ccc(Oc2ccncc2-c2nn3cnnc3s2)cc1`, for which the half-maximal inhibitory concentration (IC50) against Large T antigen worked out at 5.5 µM; in series [1] it was 7.3 µM.

Take `CC(=O)Nc1ccc(Oc2ncccc2-c2nc3ccncc3s2)cc1`: the IC50 at Large T antigen was 0.6 µM. The EC50 with JC polyomavirus worked out at 40 µM. Moreover, the 50% cytotoxic concentration (CC50) in series [2] is over 50 µM.

In the case of `c1ccc(Oc2ccccc2-c2nn3cnnc3s2)cc1`, the concentration for half-maximal inhibition (IC50) against Large T antigen stood at 4.9 µM; in series [1] it was 3.7 µM. Moreover, the EC50 with JC polyomavirus is 34 µM. The molecule also yielded a 50% cytotoxic concentration (CC50) in series [2] of over 50 µM.

On to `COc1ccccc1-c1nc2ccncc2s1`, for which the IC50 was found to be 5 µM at Large T antigen and 10.7 µM in series [1]. Moreover, the EC50 in the series with JC polyomavirus amounted to 1.5 µM. The CC50 in series [2] was over 50 µM.

Take `Oc1ccccc1-c1nn2cnnc2s1`: the half-maximal inhibitory concentration (IC50) (at Large T antigen; in series [1]) was over 80 µM each time.

As to `c1ccc(Oc2ccccc2-c2nc3ccncc3s2)cc1`, the IC50 at Large T antigen came out at 10.5 µM; in series [1], 10.2 µM. In the series with JC polyomavirus, the EC50 came to 36 µM. The CC50 in series [2] was over 50 µM.
